ABHD5-PLIN5 inh: blocks binding of human ABHD5 to perilipin-5 | inhibition, % at 4 µM | Split G. princeps luciferase complementation, luminescence, 4 h | Q00G26+Q8WTS1 | AID 602281 | 360,000 compounds, 0.78% hits;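 active means inhibition above the mean inhibition across every tested compound plus 3 SD, cut at about 22% in these data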;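 further: 0% = DMSO only wells and the 100% control is not disclosed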
PRMT1 inh: blocks human protein arginine methyltransferase 1. AID 652257. inhibition, % at 2.79 µM. 370,000 compounds, 1.3% hits. recombinant PRMT1, activity-based probe fluorescence polarization;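 active means inhibition above about 21% made by adding two undisclosed values, limit read from the data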
UHRF1 binding: UHRF1 methyl-DNA binding inhibition; AID 687016; UHRF1 binding to methylated oligo, TR-FRET; 370,000 compounds, 0.75% hits; inhibition, % at 4.4 µM; Q96T88; in the data active means inhibition above about 21%;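 further: UHRF1 SRA domain binding a hemimethylated CpG hairpin DNA probe; 0% = median of test compound wells and 100% = reference inhibitor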
MBD2 DNA inh: MBD2-methylated oligo binding inhibition | Q9UBB5 | TR-FRET, MBD2 binding to methylated oligonucleotide | inhibition, % at 4.4 µM | 370,000 compounds, 0.31% hits | AID 686964; in the data active means inhibition above about 13%
RBBP9 inhibitor: blocks human serine hydrolase RBBP9; O75884; recombinant RBBP9, FP-Rh probe fluorescence polarization; inhibition, % at 7.94 µM; 220,000 compounds, 0.2% hits;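 active means inhibition above the campaign mean of all tested compounds plus 3 SD, cut at about 14% in these data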;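 further: plate controls were DMSO wells with RBBP9 for no effect and wells lacking RBBP9 protein for full effect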
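System: RBBP9 protein | Quantity: 2.5 µM RBBP9 dispensing solution, before mixing | Reagent: FP-Rh probe, 375 nM dispensing solution | Timing: Enzyme-compound preincubation 30 min, then probe labeling 45 min, 25 °C | Measured by: Fluorescence polarization | Read-out: % inhibition | Replication: One well per compound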
LEDGF integ inh: blocks HIV-1 LEDGF/p75-dependent DNA integration; inhibition, % at 3.7 µM; TR-FRET IN-LEDGF/p75 DNA integration, Eu/Cy5; AID 743269; 370,000 compounds, 0.64% hits;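 active means inhibition above the screen-wide mean plus 3 SD, cut at about 13% in these data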;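 further: signal is the Cy5 over europium emission ratio at 671 and 618 nm; 0% = plate median of compound wells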
IN multimer act: counter-screen for LEDGF/p75 integration inhibitors: HIV-1 integrase multimerization activators | TR-FRET HIV-1 integrase multimerization, biochemical | 2,000 compounds, 17% hits | activation, % at 7.7 µM | shares compounds with LEDGF integ inh | AID 1053131; in the data active means activation above about 8.9%
TRFRET interf: optically interferes with TR-FRET readout in LEDGF counter-screen | shares compounds with LEDGF integ inh | TR-FRET optical interference counterscreen, HIV-1 IN multimerization | inhibition, % at 7.7 µM | 2,000 tested, under 10 active;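 active means inhibition above the mean over all tested compounds plus 3 SD, which no compound reached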;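 further: 0% = integrase with antibodies and DMSO and 100% = antibodies without integrase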
IN-LEDGF confirm: confirmation of HIV-1 LEDGF/p75-dependent integration inhibitors; inhibition, % at 3.7 µM; TR-FRET LEDGF/p75-dependent HIV-1 integration, biochemical; shares compounds with LEDGF integ inh; 2,000 compounds, 36% hits; in the data active means inhibition above about 14%
An asterisk follows results filed as active; ! = not active in a repeat. Sampled rows, rich in hits. Any-hit rate of the full collection: about 3.1%.

`CC(=C1N=C(c2ccccc2)OC1=O)c1cccs1` gave PRMT1 inh 1, UHRF1 binding 4, MBD2 DNA inh 1, LEDGF integ inh 19*, IN multimer act 0, TRFRET interf 0 and IN-LEDGF confirm -2.
`CCCc1nnc(NC(=O)CCC(=O)N2CCN(c3ccccc3)CC2)s1` gave ABHD5-PLIN5 inh -8, PRMT1 inh 2, UHRF1 binding 1, MBD2 DNA inh 5 and LEDGF integ inh -2.
COc1cc2c3nnc(-c4ccc(F)cc4)c-3cn(Cc3ccccc3)c2cc1OC was read as ABHD5-PLIN5 inh -2, PRMT1 inh -2, UHRF1 binding 4, MBD2 DNA inh -4, RBBP9 inhibitor -6, LEDGF integ inh 31*, IN multimer act -1, TRFRET interf 5 and IN-LEDGF confirm -5.
For CC1=NN(c2ccccc2)C(=O)/C1=C/C=C/C=C/N(C)C the results were ABHD5-PLIN5 inh 17, PRMT1 inh -3, UHRF1 binding -29, MBD2 DNA inh -21, RBBP9 inhibitor -3, LEDGF integ inh 23*, IN multimer act 16*, TRFRET interf -56 and IN-LEDGF confirm -4.
`CC(Cc1ccccc1)NC(=O)CN1C(=O)c2ccccc2S1(=O)=O` (stereo not drawn) gave ABHD5-PLIN5 inh 6, PRMT1 inh 1, UHRF1 binding -4, MBD2 DNA inh 2, LEDGF integ inh 82*, IN multimer act 1, TRFRET interf -3 and IN-LEDGF confirm -5.
O=S(=O)(c1ccccc1F)n1c(CN2CCOCC2)nc2ccccc21 was read as PRMT1 inh 0, UHRF1 binding 0, MBD2 DNA inh 0 and LEDGF integ inh -1.
`Oc1ccc(/C=N/Nc2ccc(Cl)nn2)c(O)c1O` gave ABHD5-PLIN5 inh -15, PRMT1 inh 58*, UHRF1 binding 21*, MBD2 DNA inh 6, LEDGF integ inh 70*, IN multimer act 31*, TRFRET interf -111 and IN-LEDGF confirm 62*.
Screening COc1ccc(-c2cnc3c(NC=O)cc(-c4ccoc4)cn23)cc1OC returned ABHD5-PLIN5 inh 16, PRMT1 inh 6, UHRF1 binding -6, MBD2 DNA inh -6, LEDGF integ inh 28*, IN multimer act -1, TRFRET interf 3 and IN-LEDGF confirm 5.
Screening Cc1cccc(C(=O)N=c2c(C#N)cc3c(=O)n4cccc(C)c4nc3n2Cc2ccco2)c1 returned ABHD5-PLIN5 inh 50*!, PRMT1 inh 25*!, UHRF1 binding 0, MBD2 DNA inh -10, RBBP9 inhibitor -3, LEDGF integ inh 17*, IN multimer act 2, TRFRET interf -11 and IN-LEDGF confirm 35*.
CCc1ccc(-n2ncc(Cl)c(Oc3ccc(OC)cc3)c2=O)cc1 was read as PRMT1 inh -3, UHRF1 binding 2, MBD2 DNA inh -5 and LEDGF integ inh 4.
Screening COc1ccc(CN2C(=O)c3cccnc3C2Nc2cc(Cl)ccc2OC)cc1 (stereo not drawn) returned ABHD5-PLIN5 inh -2, PRMT1 inh 5, UHRF1 binding 0, MBD2 DNA inh -8, RBBP9 inhibitor -3, LEDGF integ inh 15*, IN multimer act -1, TRFRET interf 7 and IN-LEDGF confirm 23*.
C=CC[C@H]1c2ccccc2[C@H]2N3N=Cc4ccccc4[C@H]3[C@H](CCCC)C(=O)N2N1C(=O)c1ccccc1 was read as PRMT1 inh 2, UHRF1 binding -2, MBD2 DNA inh 2 and LEDGF integ inh -1.
O=C(NC1CCCCC1)NC1CCN(C(=S)NCc2ccco2)CC1 was read as ABHD5-PLIN5 inh 1, PRMT1 inh 0, UHRF1 binding 0, MBD2 DNA inh -5, RBBP9 inhibitor -6 and LEDGF integ inh 0.
Screening CCc1nnc2n1N=C(c1ccc(Br)cc1)CS2 returned ABHD5-PLIN5 inh -12, PRMT1 inh -7, UHRF1 binding -6, MBD2 DNA inh -6 and LEDGF integ inh 2.
`CCOC(=O)C1CCCN(C(=O)c2ccc(Cl)cc2)C1` (stereo not drawn) gave ABHD5-PLIN5 inh 0, PRMT1 inh 2, UHRF1 binding 3, MBD2 DNA inh 2, RBBP9 inhibitor 0 and LEDGF integ inh -5.
Screening C[C@H]1Cn2nncc2Cn2c3ccccc3c(=O)n21 returned PRMT1 inh 3, UHRF1 binding -1, MBD2 DNA inh 1 and LEDGF integ inh -3.
`Cc1cccc(NC(=O)CN2C(=O)N/C(=C\c3ccccc3OCc3ccc(C(=O)O)cc3)C2=O)c1` gave ABHD5-PLIN5 inh 0, PRMT1 inh -1, UHRF1 binding 1, MBD2 DNA inh 3, LEDGF integ inh 17*, IN multimer act -3, TRFRET interf 14 and IN-LEDGF confirm 8.
For Cc1cccc(-c2cccc3c4c([nH]c23)[C@@H]2C[C@H](N(C)C(=O)c3ccccc3F)[C@H]([C@H](C)O)CN2CC4)c1 the results were PRMT1 inh 1, UHRF1 binding -4, MBD2 DNA inh -3 and LEDGF integ inh -2.
`CC(C)(C)OC(=O)n1ccc2ccc(-c3ccc4cc[nH]c4c3)cc21` gave PRMT1 inh 3, UHRF1 binding 0, MBD2 DNA inh 5 and LEDGF integ inh -2.
`O=c1[nH]c(CN2CCc3ccccc32)nc2scc(-c3cccs3)c12` gave ABHD5-PLIN5 inh 0, PRMT1 inh 10, UHRF1 binding 0, MBD2 DNA inh 0, RBBP9 inhibitor -11, LEDGF integ inh 18*, IN multimer act 1, TRFRET interf -6 and IN-LEDGF confirm 7.
`CCCCC1O[C@@H](C)[C@@H]2CN3CCc4c([nH]c5ccccc45)[C@@H]3C[C@@H]2N1C` (stereo partly drawn) gave PRMT1 inh 5, UHRF1 binding -7, MBD2 DNA inh -1 and LEDGF integ inh -3.
COc1cccc(CNC(=O)C2CCC(CNS(=O)(=O)c3cccc4cccnc34)CC2)c1OC (stereo not drawn) was read as PRMT1 inh 3, UHRF1 binding -3, MBD2 DNA inh -1 and LEDGF integ inh 0.
`CCOC(=O)[C@@H](CCc1ccccc1)N[C@@H](C)C(=O)N1CCC[C@H]1C(=O)O` gave PRMT1 inh -3, UHRF1 binding 1, MBD2 DNA inh 2 and LEDGF integ inh -2.
